Most compounds without a hit are left out; they make up all but 2.2% or so of the library.
PPC-1+TRAIL kill = compounds killing PPC-1 cancer cells with TRAIL present, primary screen, TRAIL potentiator project, ATPLite luminescence, uHTS | PPC-1 cells + TRAIL, ATPLite viability luminescence | cell killing (% activity), % at 4 µM or 5 µM | 220,000 compounds, 0.41% hits | AID 1443, 2008;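 active = cell killing above 50% in the first pass at 4 µM, then a duplicate retest at 5 µM averaging 50% or more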;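 note: plate controls were cells with TRAIL plus DMSO for no effect and medium-only wells lacking cells for full effect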
APP 5'UTR act = activators of APP 5'UTR luciferase reporter, primary screen, SH-SY5Y cells; SH-SY5Y APP 5'UTR luciferase reporter, luminescence; zero percent = DMSO vehicle wells; activation, % at 2 µM; 190,000 compounds, 1% hits; AID 1276, 2008;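 active = activation above a set limit, based on mean plus 3 SD of controls, cut at about 140% in these data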
FLuc act counter = FLuc activators, initial screening, artefact control for FLuc-dependent activation tests, biochemical, ATPlite luminescence; AID 1027, 2008; activation factor at 10 µM; 200,000 tested, under 10 active; ATPlite luciferase biochemical, 10 min; 0 = ATP-free wells, 1 = DMSO control;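 active = luciferase activation factor, scaled between plate controls, of at least 2 with compound at 10 µM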
Target sequence (P08659 whole entry, looked up): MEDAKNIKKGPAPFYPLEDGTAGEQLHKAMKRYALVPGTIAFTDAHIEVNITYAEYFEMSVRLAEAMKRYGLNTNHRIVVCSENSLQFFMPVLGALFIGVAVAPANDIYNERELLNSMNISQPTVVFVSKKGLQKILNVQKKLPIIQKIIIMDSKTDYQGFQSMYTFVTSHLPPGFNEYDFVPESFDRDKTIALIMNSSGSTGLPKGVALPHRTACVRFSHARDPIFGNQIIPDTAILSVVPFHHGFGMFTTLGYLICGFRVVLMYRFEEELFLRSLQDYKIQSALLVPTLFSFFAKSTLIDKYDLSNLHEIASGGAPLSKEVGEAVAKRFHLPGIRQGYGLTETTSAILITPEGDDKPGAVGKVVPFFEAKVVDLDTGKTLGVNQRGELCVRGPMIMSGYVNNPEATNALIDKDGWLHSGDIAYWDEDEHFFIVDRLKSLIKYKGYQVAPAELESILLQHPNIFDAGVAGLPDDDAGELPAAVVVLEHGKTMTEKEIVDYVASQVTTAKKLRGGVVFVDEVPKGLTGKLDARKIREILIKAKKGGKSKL
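System: cell-free luciferase reagent; medium: PBS as buffer for the ATP substrate; doses: test compounds dosed from 2 mM stocks in 100% DMSO; incubation: 10 min, room temperature; measured by: luminescence from luciferase reaction; read-out: luciferase activation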
NF-kB neuron act = activators of NF-kB expression in neurons, primary screen, cell-based, HTS; AID 1239, 2008; fold change at 12.5 µM; 190,000 compounds, 1.6% hits; human neuronal cells, NF-kB reporter expression; hits give high values; in the data active = fold change above about 3.3
TRAIL sens C8 = viability loss with TRAIL in NB7+C8 cells, primary screen, TRAIL sensitizer project, cell-based, ATPlite luminescence; inhibition (viability loss, TRAIL sensitization), % at 10 µM; 360,000 compounds, 1% hits;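 active = compounds causing at least 50% loss of cell viability in the single-dose screen, relative to plate controls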
FLuc inh counter = firefly luciferase enzyme inhibitors, primary screen, artefact control for luciferase-based inhibitor screens, biochemical, luminescence, ATPLite; inhibition, % at 10 µM; 200,000 compounds, 1.5% hits; 10 min; Luciferin 4-monooxygenase (Photinus pyralis), P08659;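 active = inhibition above about 50% when tested at 10 µM, limit read from the data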
* hit, by the source's call.

`Cc1cccc(CCN(C(=O)c2csnn2)C(C(=O)NC2CCCC2)c2ccco2)c1` (stereo unspecified) gave TRAIL sens C8 7.
`O=C(CN(Cc1ccccc1)C(=O)CCl)c1cccc(Br)c1` gave TRAIL sens C8 97*.
For CC(=O)OC[C@]12CC[C@H]3[C@@](C)(CC[C@H]4C(C)(C)CCC[C@]34C)[C@@H]1CC(C1=CC(=O)OC1O)O2 (stereo partly specified) the results were TRAIL sens C8 84*.
For C[N+](C)(C)CCC(=O)N1C/C(=C/c2ccccc2)C(=O)/C(=C\c2ccccc2)C1 the results were TRAIL sens C8 -5.
`Cc1ccc(C(=O)Nc2ncc(C)s2)o1` gave PPC-1+TRAIL kill 18, APP 5'UTR act 30, FLuc act counter 0.6, NF-kB neuron act 3, TRAIL sens C8 13 and FLuc inh counter 41.
For Cc1ccc(NC(=O)Nc2ccc(Cl)c(Cl)c2)nc1 the results were TRAIL sens C8 11.
`COc1cccc2c1CCc1c-2nc2ccccc2c1C(=O)O` gave TRAIL sens C8 68*.
For CCOC(=O)c1c(C)c(C(=O)Nc2cc(F)ccc2F)c(C)n1C the results were PPC-1+TRAIL kill 9, APP 5'UTR act 5, FLuc act counter 1, NF-kB neuron act 4.3*, TRAIL sens C8 -8 and FLuc inh counter -4.
Screening O=C(COc1ccccc1C(=O)Nc1ccccc1)NCCc1ccccc1 returned PPC-1+TRAIL kill 0, APP 5'UTR act -2, FLuc act counter 0.4, NF-kB neuron act 0.91, TRAIL sens C8 -3 and FLuc inh counter 57*.
`O=C(N/N=C/c1cccs1)c1n[nH]c2c1CCC2` gave PPC-1+TRAIL kill 25, APP 5'UTR act 6, FLuc act counter 0.3, NF-kB neuron act 3, TRAIL sens C8 37 and FLuc inh counter 70*.
For CN(C)CCCNc1nc(N)c([N+](=O)[O-])c(NC2CCCCC2)n1 the results were TRAIL sens C8 7.
For CCN1/C(=C/c2ccc3cc(C)ccc3[n+]2CC)Sc2cc(C)c(C)cc21 the results were PPC-1+TRAIL kill 47, APP 5'UTR act -46, FLuc act counter 1.1, NF-kB neuron act 1.2, TRAIL sens C8 24 and FLuc inh counter -6.
For CCc1ccc(CSc2nccn2-c2ccccc2)cc1 the results were PPC-1+TRAIL kill 15, APP 5'UTR act -1, FLuc act counter 1.1, NF-kB neuron act 1.4, TRAIL sens C8 -7 and FLuc inh counter -6.
`C=C1C(=O)C2=CC1CCC(=O)C1(C)CCC(OC(C)=O)C(C)(C)C1CC2O` (stereo unspecified) gave TRAIL sens C8 10.
Screening CC(=O)Nc1ccc(S(=O)(=O)N[C@@H](C)C(=O)OCC(=O)c2ccc(C)cc2)cc1 returned TRAIL sens C8 4.
Screening Cc1cc(C)c(S(=O)(=O)N2CCOC2CNC(=O)C(=O)NCc2cccnc2)c(C)c1 (stereo unspecified) returned PPC-1+TRAIL kill 0, APP 5'UTR act 6, FLuc act counter 1.1, NF-kB neuron act 0.99, TRAIL sens C8 3 and FLuc inh counter -13.
Screening Clc1ccc(COn2nnc3ccccc32)c(Cl)c1 returned PPC-1+TRAIL kill 13, APP 5'UTR act 153*, FLuc act counter 0.9, NF-kB neuron act 2.4, TRAIL sens C8 13 and FLuc inh counter 12.
CC1CCc2c(C(=O)Nc3nccs3)csc2C1 (stereo unspecified) was read as PPC-1+TRAIL kill 15, APP 5'UTR act 60, FLuc act counter 0.9, NF-kB neuron act 4.1*, TRAIL sens C8 -1 and FLuc inh counter 12.
`Nc1c(-c2ccc(F)c(F)c2)nc2ncccn12` gave TRAIL sens C8 0.
For COc1cccc(C(=O)Oc2c(CN3CCOCC3)cc(Cl)c3cccnc23)c1 the results were PPC-1+TRAIL kill 15, APP 5'UTR act -38, FLuc act counter 1.1, NF-kB neuron act 4.6*, TRAIL sens C8 46* and FLuc inh counter -6.
Screening CCCN(c1ccccc1F)S(=O)(=O)c1cc(-c2cc(C)no2)ccc1OC returned TRAIL sens C8 7.
Cc1cc(C)c(C#N)c(SCC(=O)Nc2nnc(-c3ccccc3)s2)n1 was read as PPC-1+TRAIL kill -9, APP 5'UTR act 11, FLuc act counter 1.1, NF-kB neuron act 1.2, TRAIL sens C8 5 and FLuc inh counter -9.
`CN(C)S(=O)(=O)c1cccc(-c2cn3cc(Cl)ccc3n2)c1` gave PPC-1+TRAIL kill 20, APP 5'UTR act 22, FLuc act counter 0.9, NF-kB neuron act 1.5, TRAIL sens C8 18 and FLuc inh counter 7.
Screening N/C(=N\OC(=O)c1cccs1)c1cccc([N+](=O)[O-])c1 returned PPC-1+TRAIL kill 3, APP 5'UTR act 51, FLuc act counter 0.1, NF-kB neuron act 2, TRAIL sens C8 2 and FLuc inh counter 87*.
For C/C(=N\Nc1ccc(S(=O)(=O)N2CCOCC2)cc1[N+](=O)[O-])C(C)C the results were PPC-1+TRAIL kill 10, APP 5'UTR act 11, FLuc act counter 1, NF-kB neuron act 1.2, TRAIL sens C8 2 and FLuc inh counter -4.
For CC(/C=N/NC(=O)c1cc(C(C)C)[nH]n1)=C\c1ccccc1 the results were PPC-1+TRAIL kill 9, APP 5'UTR act 21, FLuc act counter 0.9, NF-kB neuron act 1.4, TRAIL sens C8 5 and FLuc inh counter 6.
`CC(C)CC(NC(=O)c1ccc(Cl)cc1)C(=O)OCC(=O)c1ccc2c(c1)NC(=O)CO2` (stereo unspecified) gave PPC-1+TRAIL kill -6, APP 5'UTR act -25, FLuc act counter 1, NF-kB neuron act 1.6, TRAIL sens C8 73* and FLuc inh counter -4.
For CSCCNC(=O)c1ccc(C(C)(C)C)cc1 the results were PPC-1+TRAIL kill 41, APP 5'UTR act -5, FLuc act counter 0.3, NF-kB neuron act 5.4*, TRAIL sens C8 20 and FLuc inh counter 74*.
`COc1ccc2oc(C(=O)Nc3ccccn3)c(C)c2c1` gave TRAIL sens C8 62*.
Screening COc1ccc(-c2csc(C3=C(O)CN(CCCN4CCCC4=O)C3=N)n2)cc1OC returned PPC-1+TRAIL kill 26, APP 5'UTR act 41, FLuc act counter 0.4, NF-kB neuron act 0.92, TRAIL sens C8 12 and FLuc inh counter 56*.
For CCOc1ccc(OCC(=O)N(CCC2=CCCCC2)c2c(N)n(Cc3ccccc3)c(=O)[nH]c2=O)cc1 the results were TRAIL sens C8 56*.
OCCC1CN(Cc2cccc3c2OCO3)CCN1C1CCCC1 (stereo unspecified) was read as PPC-1+TRAIL kill 20, APP 5'UTR act -11, FLuc act counter 1, NF-kB neuron act 1.1, TRAIL sens C8 0 and FLuc inh counter 4.
`COc1ccc(OC)c(NC(=O)c2nc(S(=O)(=O)Cc3ccccc3)ncc2Cl)c1` gave TRAIL sens C8 96*.

Source: PubChem
